What was measured:
[1] = Inhibition of HIV1 reverse transcriptase 41L/67N/70R/184V/210W/215Y mutant in presence of 5 mM ATP by heteropolymeric DNA polymerase assay; parameters: species or system Human immunodeficiency virus 1
In short: (§1)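 Heteropolymeric DNA polymerase assay with ATP added at 5 mM. Purified HIV-1 RT at 30–100 pM acts on a plate-bound DNA primer with a 5′-A12-(GTCA)5-3′ template. dATP, dGTP, dCTP and BrdUTP at 1.0 μM each. Incubation 180 min at 33°C. BrdUMP incorporation read via anti-BrdU-AP at 405 nm after NaOH dehybridization. IC50 from seven inhibitor concentrations, at least two experiments in duplicate.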

[2] = Inhibition of HIV1 LAI reverse transcriptase 65R mutant by heteropolymeric DNA polymerase assay; parameters: species or system Human immunodeficiency virus 1
In short: (§2)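 Purified p66/p51 HIV-1 RT, or p66 homodimer for 65R, at 30–100 pM (about 1.5–4.5 mU/well). Plate-bound 18-mer DNA primer on a 50-base 5′-A12-(GTCA)5-3′ DNA template. dATP, dGTP, dCTP and BrdUTP at 1.0 μM each, no ATP. Buffer: HEPES 50 mM pH 7.3, 10 mM MgCl2. Incubation 180 min at 33°C, NaOH dehybridization, anti-BrdU-AP tracer, A405. IC50 from seven inhibitor concentrations, at least two experiments in duplicate.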

[3] = Inhibition of HIV1 reverse transcriptase 184V mutant in presence of 5 mM ATP by heteropolymeric DNA polymerase assay; parameters: species or system Human immunodeficiency virus 1; in short: as §1
[4] = Inhibition of HIV1 reverse transcriptase 41L/69S-SG/184V/210W/215Y mutant in presence of 5 mM ATP by heteropolymeric DNA polymerase assay; parameters: species or system Human immunodeficiency virus 1; in short: as §1
[5] = Inhibition of HIV1 reverse transcriptase wild type HXB2(a) in presence of 5 mM ATP by heteropolymeric DNA polymerase assay; parameters: species or system Human immunodeficiency virus 1
In short: (§3)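 Heteropolymeric DNA assay with 5 mM ATP added: immobilized 18-mer primer, 5′-A12-(GTCA)5 50-mer template, dATP/dGTP/dCTP/BrdUTP at 1.0 μM each, HEPES 50 mM pH 7.3, MgCl2 10 mM. RT 30–100 pM, incubated at 33°C for 180 min. NaOH strand separation, then anti-BrdU-AP detection at 405 nm. IC50 fitted from seven inhibitor concentrations; two to four runs in duplicate.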

[6] = Inhibition of HIV1 reverse transcriptase wild type HXB2(a) by heteropolymeric DNA polymerase assay; parameters: species or system Human immunodeficiency virus 1
In short: (§4)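 Heteropolymeric assay without ATP: plate-bound 18-mer DNA primer (~110 nM) with 50-mer 5′-A12-(GTCA)5 template (190 nM). dATP, dGTP, dCTP and BrdUTP at 1.0 μM each, in HEPES 50 mM pH 7.3, MgCl2 10 mM. RT 30–100 pM, 33°C for 180 min, then NaOH dehybridization and anti-BrdU-AP tracer read at 405 nm. IC50 from seven triphosphate concentrations; two to four runs in duplicate.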

[7] = Inhibition of HIV1 reverse transcriptase 184V mutant by heteropolymeric DNA polymerase assay; parameters: species or system Human immunodeficiency virus 1; in short: as §2
[8] = target: T1, Human immunodeficiency virus type 1 reverse transcriptase (Human immunodeficiency virus 1, UniProt Q72547); test: Inhibition of HIV1 LAI reverse transcriptase wild type LAI by heteropolymeric DNA polymerase assay; in short: as §4
[9] = Inhibition of HIV1 reverse transcriptase 41L/69S-SG/210W/215Y mutant in presence of 5 mM ATP by heteropolymeric DNA polymerase assay; parameters: species or system Human immunodeficiency virus 1; in short: as §1
[10] = Inhibition of HIV1 reverse transcriptase 75I/77L/116Y/151M/184V mutant by heteropolymeric DNA polymerase assay; parameters: species or system Human immunodeficiency virus 1; in short: as §2
[11] = Inhibition of HIV1 reverse transcriptase 75I/77L/116Y/151M mutant in presence of 5 mM ATP by heteropolymeric DNA polymerase assay; parameters: species or system Human immunodeficiency virus 1; in short: as §1
[12] = Inhibition of HIV1 LAI reverse transcriptase 65R mutant in presence of 5 mM ATP by heteropolymeric DNA polymerase assay; parameters: species or system Human immunodeficiency virus 1; in short: as §1
[13] = Inhibition of HIV1 reverse transcriptase 41L/67N/70R/210W/215Y mutant by heteropolymeric DNA polymerase assay; parameters: species or system Human immunodeficiency virus 1; in short: as §2
[14] = Inhibition of HIV1 reverse transcriptase 75I/77L/116Y/151M/184V mutant in presence of 5 mM ATP by heteropolymeric DNA polymerase assay; parameters: species or system Human immunodeficiency virus 1; in short: as §1
[15] = Inhibition of HIV1 reverse transcriptase 75I/77L/116Y/151M mutant by heteropolymeric DNA polymerase assay; parameters: species or system Human immunodeficiency virus 1; in short: as §2
[16] = Inhibition of HIV1 reverse transcriptase 41L/69S-SG/184V/210W/215Y mutant by heteropolymeric DNA polymerase assay; parameters: species or system Human immunodeficiency virus 1; in short: as §2
[17] = target: T1, Human immunodeficiency virus type 1 reverse transcriptase; test: Inhibition of HIV1 LAI reverse transcriptase wild type in presence of 5 mM ATP by heteropolymeric DNA polymerase assay; in short: as §3
[18] = Inhibition of HIV1 reverse transcriptase 41L/67N/70R/184V/210W/215Y mutant by heteropolymeric DNA polymerase assay; parameters: species or system Human immunodeficiency virus 1; in short: as §2
[19] = Inhibition of HIV1 reverse transcriptase 41L/69S-SG/210W/215Y mutant by heteropolymeric DNA polymerase assay; parameters: species or system Human immunodeficiency virus 1; in short: as §2
[20] = target: T1, Human immunodeficiency virus type 1 reverse transcriptase; test: Inhibition of HIV1 pNL4-3 reverse transcriptase wild type pNL4-3 by heteropolymeric DNA polymerase assay; in short: as §4
[21] = Inhibition of HIV1 pNL4-3 reverse transcriptase 115F mutant in presence of 5 mM ATP by heteropolymeric DNA polymerase assay; parameters: species or system Human immunodeficiency virus 1; in short: as §1
[22] = target: T1, Human immunodeficiency virus type 1 reverse transcriptase; test: Inhibition of HIV1 pNL4-3 reverse transcriptase wild type pNL4-3 in presence of 5 mM ATP by heteropolymeric DNA polymerase assay; in short: as §3
[23] = Inhibition of HIV1 pNL4-3 reverse transcriptase 115F mutant by heteropolymeric DNA polymerase assay; parameters: species or system Human immunodeficiency virus 1; in short: as §2

| Compound | IC50 [1] | IC50 [2] | IC50 [3] | IC50 [4] | IC50 [5] | IC50 [6] | IC50 [7] | IC50 [8] | IC50 [9] | IC50 [10] | IC50 [11] | IC50 [12] | IC50 [13] | IC50 [14] | IC50 [15] | IC50 [16] | IC50 [17] | IC50 [18] | further results |
| --- | --- | --- | --- | --- | --- | --- | --- | --- | --- | --- | --- | --- | --- | --- | --- | --- | --- | --- | --- |
| Nc1nc2c(ncn2[C@H]2CO[C@@H](COP(=O)(O)OP(=O)(O)OP(=O)(O)O)O2)c(=O)[nH]1 | 190 nM | 620 nM | 200 nM | 260 nM | 150 nM | 120 nM | 200 nM | 180 nM | 340 nM | 7200 nM | 1200 nM | 1300 nM | 110 nM | 2400 nM | 2500 nM | 140 nM | 200 nM | 140 nM |  |
| Nc1nc(=O)c2ncn([C@H]3C=C[C@@H](COP(=O)(O)OP(=O)(O)OP(=O)(O)O)C3)c2[nH]1 [CARBOVIR 5'-TRIPHOSPHATE, (-)-] | 4500 nM | 5000 nM | 8400 nM | 6400 nM | 1500 nM | 1100 nM | 5500 nM | 680 nM | 5100 nM | 54000 nM | 11000 nM | 5500 nM | 900 nM | 18000 nM | 6600 nM | 3400 nM | 900 nM | 2700 nM | IC50 [19]: 900 nM; IC50 [20]: 1200 nM; IC50 [21]: 3600 nM; IC50 [22]: 1800 nM; IC50 [23]: 2600 nM |
